# Screening results deposited in PubChem by Broad Institute.
# A selection: hits, their analogues and other compounds. The true share with any hit is near 3.5%.
# esBAF inh: blocks esBAF chromatin remodeling in mouse ES cells; AID 602393; reporter increase, % at 12.5 µM; 2% of 350,000 active; Bmi1-luciferase knock-in reporter, 24 h; 100% = twice the neutral-well signal; in the data active = activation above about 40%;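 also: 0% = median of the plate's neutral control wells and 100% = double that signal; a rise in the Bmi1 reporter signal indicates esBAF inhibition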
# Wnt bcat act: activators of Wnt/beta-catenin signaling; Wnt/beta-catenin reporter cell assay, activator, plate reader; activation, % at 9.35 µM; 1.2% of 300,000 active; AID 743398; in the data active = activation above about 30%, passing the limit was not always enough;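 also: 0% = neutral control wells and 100% = positive control wells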
# Env fusion inh: blocks HIV Env-driven cell-cell fusion. HeLa-JRFL Env/CEM21 cell fusion, luciferase. AID 651610. 1.1% of 360,000 active. inhibition, % at 12.3 µM;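 active = mean replicate inhibition score of at least 50 and every replicate individually at or above 50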;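 also: 0% = plate neutral controls and 100% = maraviroc near 300 nM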
# MITF act: MITF TRPM1 promoter activation in melanoma cells; SK-MEL-5 TRPM1-promoter luciferase, 24 h; % of positive control, neutral wells = 0; 0.75% of 300,000 active; activation, % at 12.5 µM;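 active = mean activation of at least 80% with every replicate also reaching 80%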;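 also: 0% = neutral control wells and 100% = parthenolide positive control wells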
# ERAP1 inh: blocks human ERAP1 aminopeptidase activity | inhibition, % at 10.7 µM | recombinant ERAP1, Leu-AMC fluorescence, 60 min | 0.15% of 340,000 active | Q9NZ08;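 active = mean replicate inhibition of at least 30%, or all replicates individually reaching that 30% level; inactive = mean below 30% and not every replicate reaching it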;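 also: 0% = neutral control wells and 100% = L-leucinethiol positive control wells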
# Target sequence (Q9NZ08 whole entry, looked up): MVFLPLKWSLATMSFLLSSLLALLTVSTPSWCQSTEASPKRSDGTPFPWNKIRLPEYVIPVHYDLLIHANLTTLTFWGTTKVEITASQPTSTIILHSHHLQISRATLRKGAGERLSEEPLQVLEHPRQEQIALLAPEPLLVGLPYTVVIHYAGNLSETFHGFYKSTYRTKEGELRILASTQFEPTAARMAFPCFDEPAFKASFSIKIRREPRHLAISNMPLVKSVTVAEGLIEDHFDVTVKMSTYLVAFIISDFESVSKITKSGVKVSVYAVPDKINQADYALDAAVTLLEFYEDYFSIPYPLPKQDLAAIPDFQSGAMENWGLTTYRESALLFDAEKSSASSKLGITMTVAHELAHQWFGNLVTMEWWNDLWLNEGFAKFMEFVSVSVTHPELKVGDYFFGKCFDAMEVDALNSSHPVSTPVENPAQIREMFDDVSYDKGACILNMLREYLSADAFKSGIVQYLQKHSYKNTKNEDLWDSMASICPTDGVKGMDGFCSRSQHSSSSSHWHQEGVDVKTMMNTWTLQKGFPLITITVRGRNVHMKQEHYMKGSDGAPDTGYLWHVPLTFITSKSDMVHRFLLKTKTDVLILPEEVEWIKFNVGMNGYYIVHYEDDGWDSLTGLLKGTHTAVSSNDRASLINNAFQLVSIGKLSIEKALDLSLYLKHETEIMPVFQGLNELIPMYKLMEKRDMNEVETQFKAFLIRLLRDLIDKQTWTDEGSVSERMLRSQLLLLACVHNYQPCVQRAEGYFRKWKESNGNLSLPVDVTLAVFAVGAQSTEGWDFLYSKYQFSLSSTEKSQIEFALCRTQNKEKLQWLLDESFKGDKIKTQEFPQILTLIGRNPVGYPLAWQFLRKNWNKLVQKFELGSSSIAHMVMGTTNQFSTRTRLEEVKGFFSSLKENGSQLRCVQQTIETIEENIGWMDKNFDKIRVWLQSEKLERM
# Cneo AK release: Cryptococcus neoformans lysis via adenylate kinase release; C. neoformans lysis, adenylate kinase release luminescence, 4 h; normalised: neutral wells 0, clomiphene wells 100; lysis activity, % at 15 µM; 0.2% of 360,000 active; AID 651654;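 active = mean lysis activity across replicates of at least 80%, whatever share of replicates individually reach that level; inactive = mean lysis activity below 80%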
#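 Material: C. neoformans cells; Schedule: 4 h static compound exposure, 37 °C, read 1 h post-reagent; Measured by: adenylate kinase release luminescence; Read-out: signal increase indicating cell lysis; Controls: Clomiphene as positive lysis control.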
# * = called active by the depositor; i = inactive; ? = inconclusive; nt = no result shown; [ ] = another dose, or the depositor's remark.
SMILES,esBAF inh,Wnt bcat act,Env fusion inh,MITF act,ERAP1 inh,Cneo AK release
Cc1ccc(NCc2ccccc2)cc1,nt,9.5,-12.2,20.2,-2.8,nt
Cc1ccc(C(=O)N2CCc3ccccc32)cc1,51.0*,11.9,-11.3,30.4,nt,-3.6
Cc1c(C(=O)Nc2ccc(Oc3ccccc3)cc2)sc2nc3n(c(=O)c12)CCC3,-9.5,nt,nt,-0.4,nt,nt
O=C(NC[C@H]1CC[C@@H]2[C@@H](CN2S(=O)(=O)c2ccccc2[N+](=O)[O-])O1)C1CCCC1,nt,nt,nt,nt,-9.0,nt
Nc1ccccc1-c1nnc(-c2ccc(-c3ccccc3)cc2)o1,20.6,nt,-316.9,90.5*,nt,-2.6
COCCOC(=O)N1C(=O)[C@@]2(c3cc(C#Cc4ccc(OC)cc4)ccc31)[C@H](C(=O)N1CCN(c3ncccn3)CC1)[C@H]1C(=O)O[C@H](c3ccccc3)[C@H](c3ccccc3)N1[C@@H]2c1ccc(OCCO)cc1,nt,nt,9.9[16.7 µM],nt,-2.1,-6.3
O=c1c2c(nc3c(-c4ccc(Cl)cc4)c[nH]n13)CCCC2,nt,-26.9,62.3*,-44.7,nt,-1.5
CCCCNC(=O)N(C)c1nc2ccccc2s1,63.5*,4.8,-1.2,52.2,-2.8,-7.3
COCC(=O)N1CC2(C1)CN(Cc1cccc(Cl)c1)[C@@H](CO)c1[nH]c3cc(OC)ccc3c12,nt,nt,nt,nt,-1.3,nt
CC(C)(C)CC(=O)NC(=S)NCCc1ccccc1,14.9,7.2,nt,15.7,1.5,99.9*
CCS(=O)(=O)N1Cc2ccccc2CC1C(=O)NCC12CC3CC(CC(C3)C1)C2 (centres undefined),-5.4,-3.2,85.5*,nt,nt,0.0
O=C(C[C@H]1CC[C@H]2[C@@H](COC[C@H](O)CN2C(=O)c2cnccn2)O1)NCc1ccc(F)cc1,0.5,nt,-2.7[16.7 µM],nt,-0.1,-0.7
COc1ccc(C(=O)NN/C(C)=C/C(=O)c2ccccc2)cc1,13.9,1.5,9.4,nt,0.6,3.4
COc1ccc2c3c(n(C)c2c1)[C@@H](CO)N(C(=O)C1CCOCC1)CC31CCN(C(=O)C2CCOCC2)CC1,nt,nt,nt,nt,0.7,nt
CCc1ccc(-c2cn3nc(C)c(C)nc3n2)cc1,-79.6,nt,75.8*,nt,nt,-3.0
CC(C)N(C(=O)CSc1ncnc2sc(-c3ccccc3)cc12)C(C)C,59.4*,nt,nt,34.6,nt,3.4
O=C(Nc1nc2ccc(F)cc2s1)c1ccc([N+](=O)[O-])o1,88.5*,70.5*,-174.4,nt,-1.6,-0.3
O=[N+]([O-])c1ccccc1OCc1nc(-c2cccs2)no1,nt,8.4,-160.2,119.0*,-0.1,nt
Nc1nc(Cl)cc(N2CCC(c3cc(-c4ccc(Cl)cc4Cl)n[nH]3)CC2)n1,-12.7,-1.2,101.5*,-27.0,nt,5.9
Cc1noc(C)c1NC(=O)Nc1ccc2c(c1)C(=O)N(C)[C@H]1CC[C@@H](CC(=O)N(C)C)O[C@H]1CO2,1.3,nt,8.2[16.7 µM],nt,0.3,-0.9
Oc1ccc(-c2csc(Nc3ncccn3)n2)cc1,28.3,-1.8,-56.6,94.6*,0.9,nt
C[C@H](CO)N1C[C@H](C)[C@H](CN(C)C(=O)c2cccnc2)Oc2ncc(C3=CCCCC3)cc2C1=O,5.8,nt,-5.0[16.7 µM],nt,0.3,-6.2
Cc1noc(C)c1NC(=O)Nc1cccc2c1O[C@H](CN(C)S(=O)(=O)c1cn(C)cn1)[C@@H](C)CN([C@@H](C)CO)C2=O,2.8,nt,nt,nt,-1.9,-0.3
O=C(Nc1ccc(Cl)cc1)NC1CCCCC1,nt,66.1*,-51.4,?,nt,-1.3
CCCNC(=O)N(C)C[C@H]1Oc2ncc(-c3ccc(OC)cc3)cc2C(=O)N([C@H](C)CO)C[C@H]1C,-3.5,nt,9.2[16.7 µM],nt,-1.0,-1.9
CCOc1ccccc1OCCCC(=O)Nc1ccc(S(=O)(=O)Nc2cc(C)nc(C)n2)cc1,-6.5,1.8,-0.1,-1.9,30.2*,-0.4
CC(C)NC(=O)NCC[C@@H]1CC[C@@H](NS(=O)(=O)c2ccccc2)[C@@H](CO)O1,nt,nt,nt,nt,-2.3,nt
C[C@H](CO)N1C[C@H](C)[C@H](CN(C)C(=O)Nc2ccc(F)cc2)Oc2ccc(NC(=O)CCCN(C)C)cc2C1=O,-3.3,nt,-3.5[16.7 µM],nt,4.1,-1.7
CCCC(=O)Nc1ccc2c(c1)OC[C@@H](C)N(CCc1ccccc1)C[C@H](C)[C@@H](OC)CN(C)C2=O,-1.1,nt,nt,nt,nt,nt
